Laboratory results taken from ChEMBL document CHEMBL3228030, “Bicyclic pyrazolines, potential central nervous system depressants and antiinflammatory agents” (J Med Chem, 1979).
Activity calls are given as the source filed them. The calls are words filed in the database; no cut-off is given here.

Assays:
[1] = Toxicity in po dosed Sprague-Dawley rat; type: organism-based; conditions: in vivo
[2] = tested on: Rattus norvegicus; assay: Antiinflammatory activity in Sprague-Dawley rat assessed as inhibition of carrageenan-induced paw edema at 150 mg/kg, po after 3 hrs; type: functional
Procedure, shortened: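 Given by mouth in 1 mL water or 1% aqueous sodium carboxymethylcellulose to adult Charles River Sprague-Dawley rats (seven per group), 2 h before a footpad injection of 0.05 mL 1% carrageenan in pyrogen-free saline. After 3 h, rats were killed and paws removed and weighed, with the contralateral paw as control. Read-out was percent inhibition of edema.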

[3] = tested on: Rattus norvegicus; assay: Toxicity in Sprague-Dawley rat assessed as induction of ulcer at 150 to 600 mg/kg, po after 6 hrs; type: organism-based; parameters: dose 150-600 mg/kg, route oral; conditions: in vivo
Procedure, shortened: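 Male Sprague-Dawley rats were kept without food pellets, with free access to water containing 5% dextrose, for 48 h. The compound, dissolved or suspended in water, was then given by gavage at 150, 300 and 600 mg/kg, eight rats per dose.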

[4] = tested on: Rattus norvegicus; assay: Central nervous system activity in ip dosed rat assessed as induction of depressant; type: functional
Procedure, shortened: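 Young adult female rats received 5% solutions or dispersions (two drops Tween 80) in water at 200, 100 and 50 mg/kg. Compounds active at 50 mg/kg were also given at 25 and 12.5 mg/kg. The ED value was the lowest dose that decreased motor activity in 2/2 rats.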

[5] = tested on: Rattus norvegicus; assay: Toxicity in rat at 100 mg/kg, ip; type: organism-based; parameters: dose 100 mg/kg, route intraperitoneal; conditions: in vivo
[6] = tested on: Rattus norvegicus; assay: Central nervous system activity in rat assessed as induction of depressant at 100 mg/kg, po; type: functional, organism-based; parameters: dose 100 mg/kg

| Compound | inhibition in vivo at 150 mg/kg [2] [%] | ED [4] [mg/kg] | also measured |
| --- | --- | --- | --- |
| CCCCC1C(=O)N(c2ccccc2)N(c2ccccc2)C1=O [PHENYLBUTAZONE] | 51 | – | LD50 [1]: 1200 mg/kg; Activity [3]: Non-toxic |
| CN(C)CCCN1N=C2/C(=C\c3ccccc3)CCCC2C1c1ccccc1.O=C(O)C(=O)O (configuration not stated) | – | 50 | – |
| CN1C/C(=C\c2ccccc2)C2=NNC(c3ccccc3)C2C1.Cl (configuration not stated) | – | 50 | – |
| CCC(=O)N1C/C(=C\c2ccccc2)C2=NN(C)C(c3ccccc3)C2C1 (configuration not stated) | – | 200 | – |
| CN(C)CCCN1N=C2/C(=C/c3ccccc3)CN(CCc3ccccc3)CC2C1c1ccccc1.O=C(O)/C=C\C(=O)O (configuration not stated) | – | >200 | – |
| CCCCN1N=C2/C(=C/c3ccccc3)CN(C)CC2C1c1ccccc1.Cl (configuration not stated) | 26 | >200 | – |
| CCN(CC)CCCN1N=C2/C(=C\c3ccccc3)CCCC2C1c1ccccc1.O=C(O)/C=C\C(=O)O (configuration not stated) | – | 100 | – |
| CCCN1N=C2/C(=C/c3ccccc3)CN(C)CC2C1c1ccccc1.O=P(O)(O)O (configuration not stated) | 47 | 100 | LD50 [1]: 5400 mg/kg; Activity [3]: Non-toxic |
| CCCCN1C/C(=C\c2ccccc2)C2=NN(C)C(c3ccccc3)C2C1.Cl (configuration not stated) | – | 100 | – |
| CCN1C/C(=C\c2ccccc2)C2=NN(C)C(c3ccccc3)C2C1.Cl (configuration not stated) | – | 200 | – |
| CN(C)CCN1N=C2/C(=C\c3ccccc3)CCCC2C1c1ccccc1.O=C(O)/C=C\C(=O)O (configuration not stated) | – | 100 | – |
| CCN1N=C2/C(=C/c3ccccc3)CN(C)CC2C1c1ccccc1.Cl (configuration not stated) | – | >200 | – |
| CN1C/C(=C\c2cccc(Cl)c2)C2=NN(C)C(c3cccc(Cl)c3)C2C1.Cl (configuration not stated) | – | >200 | – |
| CC(=O)CCN1C/C(=C\c2ccccc2)C2=NN(C)C(c3ccccc3)C2C1.Cl (configuration not stated) | – | >200 | – |
| CN1N=C2/C(=C/c3ccccc3)CN(C(N)=O)CC2C1c1ccccc1 (configuration not stated) | – | >200 | – |
| C(=C1\CCCC2C1=NN(CCCN1CCCCC1)C2c1ccccc1)/c1ccccc1.O=C(O)/C=C\C(=O)O (configuration not stated) | – | 200 | – |
| CN(C)CCN1N=C2/C(=C/c3ccccc3)CN(C)CC2C1c1ccccc1.Cl (configuration not stated) | – | 25 | Activity [5]: Toxic |
| CN1C/C(=C\c2ccccc2)C2=NN(CCO)C(c3ccccc3)C2C1.Cl (configuration not stated) | 41 | 200 | – |

| Compound | inhibition in vivo at 150 mg/kg [2] [%] | ED [4] [mg/kg] | also measured |
| --- | --- | --- | --- |
| CN1C/C(=C\c2ccccc2)C2=NN(C)[C@@H](c3ccccc3)[C@@H]2C1.Cl | 22 | 50 | – |
| CN1N=C2/C(=C/c3ccccc3)CN(C(=N)N)CC2C1c1ccccc1.Cl (configuration not stated) | – | 200 | – |
| CC(=O)N1N=C2/C(=C/c3ccccc3)CN(C)CC2C1c1ccccc1.Cl (configuration not stated) | – | 200 | – |
| CN1N=C2/C(=C\c3ccccc3)CCCC2C1c1ccccc1 (configuration not stated) | – | >200 | – |
| CN1N=C2/C(=C/c3ccccc3)CN(Cc3ccccc3)CC2C1c1ccccc1.Cl (configuration not stated) | 0 | 100 | – |
| CN(C)CCCN1N=C2/C(=C/c3ccccc3)CN(C)CC2C1c1ccccc1.Cl (configuration not stated) | – | 100 | – |
| COc1ccc(/C=C2\CN(C)CC3C2=NN(C)C3c2ccc(OC)cc2)cc1.Cl (configuration not stated) | 29 | >200 | – |
| CC(=O)N1C/C(=C\c2ccccc2)C2=NN(C)C(c3ccccc3)C2C1 (configuration not stated) | – | 100 | – |
| CN1C/C(=C\c2ccccc2)C2=NN(CC(F)(F)F)C(c3ccccc3)C2C1.Cl (configuration not stated) | 27 | 100 | – |
| CN1C/C(=C\c2ccccc2)C2=NN(CCCc3ccccc3)C(c3ccccc3)C2C1.Cl (configuration not stated) | – | >200 | – |
| CN1C/C(=C\c2ccc(Cl)cc2)C2=NN(C)C(c3ccc(Cl)cc3)C2C1.Cl (configuration not stated) | 17 | >200 | – |
| CCCC(C)(COC(N)=O)COC(N)=O [MEPROBAMATE] | – | 50 | – |
| CN1N=C2/C(=C/c3ccccc3)CNCC2C1c1ccccc1.Cl (configuration not stated) | – | 12.5 | Activity [6]: Active |
| CN1N=C2/C(=C/c3ccccc3)CN(CCc3ccccc3)CC2C1c1ccccc1.Cl (configuration not stated) | 32 | 100 | – |
| CN1CCN(CCCN2N=C3/C(=C\c4ccccc4)CCCC3C2c2ccccc2)CC1.O=C(O)/C=C\C(=O)O (configuration not stated) | – | 200 | – |
| C(=C1\CCCC2C1=NN(CCCN1CCOCC1)C2c1ccccc1)/c1ccccc1.Cl (configuration not stated) | 30 | 100 | – |
| CN1C/C(=C\c2ccccc2Cl)C2=NN(C)C(c3ccccc3Cl)C2C1.Cl (configuration not stated) | – | >200 | – |
| CNC(=O)N1C/C(=C\c2ccccc2)C2=NN(C)C(c3ccccc3)C2C1.Cl (configuration not stated) | – | >200 | – |
